The values that follow come from ChEMBL document CHEMBL1128600, “The cholesterol derivative of a triantennary galactoside with high affinity for hepatic asialoglycoprotein receptor: a potent cholesterol lowering agent” (J Med Chem, 1995).

The species entered for assay [1] is Homo sapiens. Nature of the assay: Particle size of HDL after incubation with the compound (0.01%). It counts as functional. The procedure, abridged: (§1)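 Lipoproteins (LDL 1.019–1.063, HDL 1.063–1.21 ×10³ kg/m³) isolated from human serum by KBr/NaCl density-gradient ultracentrifugation. LDL (0.5 mg/mL) or HDL (2.0 mg/mL) incubated 10 min at room temperature in PBS pH 7.40 with 0–0.33% (w/v) agent. Size measured by photon correlation spectroscopy (120°, 632 nm, 72 s accumulation) and reported as mass-weighted mean ± standard error.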

The species named for assay [2] is Homo sapiens. Nature of the assay: Particle size of LDL after incubation with the compound (0.0055%). Type of assay: functional. The gist of the method: as §1

`C[C@@H]1CC[C@@]2(OC1)O[C@H]1[C@@H](O)[C@H]3[C@@H]4CC[C@H]5C[C@@H](O[C@@H]6O[C@H](CO)[C@H](O[C@@H]7O[C@H](CO)C(O)[C@H](O[C@@H]8OC[C@@H](O)[C@H](O)[C@H]8O)[C@H]7O[C@@H]7O[C@H](CO)[C@H](O)[C@H](O[C@@H]8O[C@H](CO)[C@@H](O)[C@H](O)[C@H]8O)[C@H]7O)[C@H](O)[C@H]6O)[C@H](O)C[C@]5(C)[C@H]4CC[C@]3(C)[C@H]1[C@@H]2C` (some centres not stated): the Activity result in the assay listed under Homo sapiens [1] and in the assay filed under Homo sapiens [2] was “Increase” throughout.
